Consider 34 compounds from ChEMBL document CHEMBL4765248, “Design, synthesis, biological evaluation and molecular docking study of novel thieno[3,2-d]pyrimidine derivatives as potent FAK inhibitors” (Eur J Med Chem, 2020).

The target of one assay is Focal adhesion kinase 1 (Homo sapiens, UniProt Q05397). The experiment in a line: Inhibition of N-terminal GST-fused human truncated FAK (376 to 1052 residues) expressed in baculovirus expression system using tyrosine kinase peptide as substrate measured after 50 mins in presence of ATP by homogenous time resolved flourescence assay.
Focal adhesion kinase 1, sequence (Q05397 whole entry, the tested form may be a part): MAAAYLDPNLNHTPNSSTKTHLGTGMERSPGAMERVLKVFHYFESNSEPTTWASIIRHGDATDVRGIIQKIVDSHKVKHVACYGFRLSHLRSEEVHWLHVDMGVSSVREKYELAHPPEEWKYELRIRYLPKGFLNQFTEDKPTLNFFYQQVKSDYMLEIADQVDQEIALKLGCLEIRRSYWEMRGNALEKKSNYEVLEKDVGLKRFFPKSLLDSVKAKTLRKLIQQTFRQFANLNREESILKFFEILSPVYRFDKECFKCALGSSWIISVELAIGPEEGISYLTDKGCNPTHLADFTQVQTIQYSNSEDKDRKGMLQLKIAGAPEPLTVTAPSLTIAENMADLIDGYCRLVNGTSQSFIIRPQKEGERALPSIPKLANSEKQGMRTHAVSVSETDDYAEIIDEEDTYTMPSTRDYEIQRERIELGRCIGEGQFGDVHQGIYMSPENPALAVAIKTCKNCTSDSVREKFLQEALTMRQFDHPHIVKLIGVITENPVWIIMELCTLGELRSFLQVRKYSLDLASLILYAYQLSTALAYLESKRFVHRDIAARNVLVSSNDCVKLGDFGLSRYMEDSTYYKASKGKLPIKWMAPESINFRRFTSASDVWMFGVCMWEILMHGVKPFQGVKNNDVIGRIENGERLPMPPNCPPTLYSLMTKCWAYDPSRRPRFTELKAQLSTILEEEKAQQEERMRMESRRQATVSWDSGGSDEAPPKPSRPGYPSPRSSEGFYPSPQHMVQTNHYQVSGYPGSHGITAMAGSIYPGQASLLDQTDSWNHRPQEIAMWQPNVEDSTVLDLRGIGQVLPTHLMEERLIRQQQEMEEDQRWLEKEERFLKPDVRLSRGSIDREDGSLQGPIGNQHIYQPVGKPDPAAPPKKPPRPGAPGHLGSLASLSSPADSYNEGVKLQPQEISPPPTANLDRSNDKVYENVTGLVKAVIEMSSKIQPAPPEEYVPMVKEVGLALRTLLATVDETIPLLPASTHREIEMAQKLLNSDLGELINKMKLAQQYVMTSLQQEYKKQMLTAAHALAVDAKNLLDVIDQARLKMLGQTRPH
A further assay relates to U-87 MG. The experiment in a line: Antiproliferative activity against human U-87MG cells assessed as inhibition of cell growth measured after 72 hrs by MTT assay. The format is functional, cell-based, U-87MG ATCC. The gist of the method: (§1)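 Cells were seeded at 4000–5000/well and held 24 h at 37 °C in 5% CO2. Compounds were added at the indicated final concentrations and incubated 72 h. MTT was added (5 mg/mL in PBS, stated as final) for 4 h at 37 °C. Formazan was dissolved in DMSO and absorbance read at 490 nm. The 50% growth-inhibitory concentration is the mean of three independent experiments ± SE.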

The test system of the next assay is A549. Nature of the assay: Antiproliferative activity against human A549 cells assessed as inhibition of cell growth measured after 72 hrs by MTT assay. Format: functional, cell-based. The note with it: A549, 72 h. In short, it runs like this:
as §1

Another assay concerns MDA-MB-231. The experiment in a line: Antiproliferative activity against human MDA-MB-231 cells assessed as inhibition of cell growth measured after 72 hrs by MTT assay. The format is functional, cell-based. The note with it: MDA-MB-231, 72 h. The gist of the method:
as §1

Another assay concerns HK-2. Nature of the assay: Cytotoxicity against human HK2 cells assessed as inhibition of cell proliferation measured after 72 hrs by MTT assay. The format is cell-based. Particulars: HK-2, 72 h. In short, it runs like this: as §1

The structures appear in SMILES notation. pIC50: −log10 of the molar value.

On to `COc1ccccc1-c1csc2cnc(Nc3ccc(C(=O)NC4CCNCC4)c(C)c3)nc12`, for which the pIC50 on Focal adhesion kinase 1 is 7.59; with U-87 MG, 6.34; in the assay on A549, 6.06; in the assay with MDA-MB-231, 6.62; with HK-2, 5.35.

In the case of `COP(=O)(Cc1ccc(Nc2ncc3scc(-c4cccc(C(C)=O)c4)c3n2)cc1)OC`, the pIC50 on Focal adhesion kinase 1 was 6.45.

As for `COc1ccccc1-c1csc2cnc(Nc3ccc(C(=O)NC4CCNCC4)cc3F)nc12`, the pIC50 at Focal adhesion kinase 1 was 7.32; in the assay on U-87 MG, 5.63; with A549, 5.56; in the assay with MDA-MB-231, 5.79.

For `COc1ccccc1-c1csc2cnc(Nc3ccc(NC(=O)[C@H]4CCCNC4)cc3)nc12`, the pIC50 on Focal adhesion kinase 1 is 6.78; in the assay with U-87 MG, 6.52; in the assay on A549, 6.30; in the assay with MDA-MB-231 it was 6.36; in the assay on HK-2, 5.31.

On to `COP(=O)(Cc1ccc(Nc2ncc3scc(-c4cccc(S(C)(=O)=O)c4)c3n2)cc1)OC`, for which the negative-log IC50 (pIC50) on Focal adhesion kinase 1 was 6.85.

With `COP(=O)(Cc1ccc(Nc2ncc3scc(-c4cccc(N(C)S(C)(=O)=O)c4)c3n2)cc1)OC`, the negative logarithm of the IC50 (pIC50) on Focal adhesion kinase 1 was 6.19.

As for `COc1ccccc1-c1csc2cnc(Nc3ccc(CP(=O)(OC)OC)cc3)nc12`, the negative-log IC50 (pIC50) on Focal adhesion kinase 1 was 6.87; with U-87 MG it was 5.77; in the assay with A549, 5.74; in the assay on MDA-MB-231, 5.11.

In the case of `CCOc1cc(C(=O)NC2CCNCC2)ccc1Nc1ncc2scc(-c3ccccc3OC)c2n1`, the negative logarithm of the IC50 (pIC50) is 6.78 on Focal adhesion kinase 1, 5.69 in the assay with U-87 MG, 5.24 in the assay on A549 and 5.36 in the assay with MDA-MB-231.

As to `COc1ccccc1-c1csc2cnc(Nc3ccc(C(=O)N[C@H]4CCNC4)c(F)c3)nc12`, the negative-log IC50 (pIC50) on Focal adhesion kinase 1 is 6.88; with A549, 6.06; in the assay with MDA-MB-231 it was 6.25.

Take `CCOP(=O)(Cc1ccc(Nc2ncc3scc(-c4ccccc4OC)c3n2)cc1)OCC`: the pIC50 on Focal adhesion kinase 1 was 6.80; with U-87 MG it was 5.89; in the assay on A549, 6.02; in the assay with MDA-MB-231, 5.31.

Regarding `CNC(=O)c1cccc(-c2csc3cnc(Nc4ccc(CP(=O)(OC)OC)cc4)nc23)c1`, the pIC50 on Focal adhesion kinase 1 is 6.49.

Regarding `COc1ccccc1-c1csc2cnc(Nc3ccc(NC(=O)C4CCNCC4)cc3)nc12`, the pIC50 on Focal adhesion kinase 1 is 7.24; with U-87 MG, 5.97; in the assay on A549 it was 6.35; in the assay with MDA-MB-231 it was 5.98; in the assay with HK-2, 4.93.

Turning to `CCOP(=O)(OCC)C(O)c1ccc(Nc2ncc3scc(-c4ccccc4OC)c3n2)cc1` (centres undefined), the pIC50 on Focal adhesion kinase 1 is 6.49; in the assay on U-87 MG it was 5.71; with A549, 6.46; in the assay with MDA-MB-231 it was 5.58.

In the case of `COc1cc(C(=O)NC2CCNCC2)c(F)cc1Nc1ncc2scc(-c3ccccc3OC)c2n1`, the negative-log IC50 (pIC50) on Focal adhesion kinase 1 is 7.42; in the assay on U-87 MG it was 5.44; with A549, 5.72; in the assay with MDA-MB-231, 5.94; with HK-2 it was 6.11.

On to `COP(=O)(Cc1ccc(Nc2ncc3scc(-c4cccc(NC(C)=O)c4)c3n2)cc1)OC`, for which the pIC50 on Focal adhesion kinase 1 was 6.42.

`COc1ccccc1-c1csc2cnc(Nc3ccc(C(=O)N[C@@H]4CCNC4)c(F)c3)nc12`: the pIC50 on Focal adhesion kinase 1 is 7.15; with A549, 6.37; in the assay on MDA-MB-231, 6.59.

Consider `COc1ccccc1-c1csc2cnc(Nc3ccc(NC(=O)CN)cc3)nc12`, for which the pIC50 was 6.84 on Focal adhesion kinase 1, 6.68 in the assay with U-87 MG, 5.71 in the assay with A549 and 5.56 with MDA-MB-231.

Consider `COc1ccccc1-c1csc2cnc(Nc3cc(F)c(C(=O)NC4CCNCC4)cc3F)nc12`, for which the negative-log IC50 (pIC50) is 7.62 at Focal adhesion kinase 1, 5.83 in the assay with U-87 MG, 5.27 in the assay on A549 and 5.59 in the assay with MDA-MB-231.

Regarding `COc1ccccc1-c1csc2cnc(Nc3ccc(C(=O)NC4CCOCC4)c(F)c3)nc12`, the pIC50 is 6.93 on Focal adhesion kinase 1, 5.24 in the assay with A549 and 5.27 in the assay on MDA-MB-231.

As for `COc1ccccc1-c1csc2cnc(Nc3ccc(C(=O)NCC4CCNCC4)c(F)c3)nc12`, the values for the pIC50 at Focal adhesion kinase 1, with A549 and in the assay on MDA-MB-231 were 6.92, 5.47 and 5.82, respectively.

Regarding `COc1cc(C(=O)NC2CCNCC2)ccc1Nc1ncc2scc(-c3ccccc3OC)c2n1`, the pIC50 on Focal adhesion kinase 1 was 7.57; in the assay on U-87 MG, 5.19; in the assay with A549, 5.54; with MDA-MB-231 it was 5.65; in the assay with HK-2 it was 4.91.

Consider `CCOP(=O)(Cc1ccc(Nc2ncc3scc(-c4ccccc4OC)c3n2)cc1)N1CCOCC1` (centres undefined), for which the negative logarithm of the IC50 (pIC50) at Focal adhesion kinase 1 was 6.45; with U-87 MG, 5.91; in the assay with A549, 6.07; in the assay with MDA-MB-231, 5.08.

As to `COP(=O)(Cc1ccc(Nc2ncc3scc(-c4ccccc4C(C)=O)c3n2)cc1)OC`, the negative logarithm of the IC50 (pIC50) at Focal adhesion kinase 1 was 5.97.

In the case of `COc1ccccc1-c1csc2cnc(Nc3ccc(C(=O)NC4CCNCC4)cc3C)nc12`, the negative-log IC50 (pIC50) was 7.58 on Focal adhesion kinase 1, 6.60 with U-87 MG, 5.47 in the assay on A549 and 5.49 in the assay on MDA-MB-231.

For `CNC(=O)c1ccc(Nc2ncc3scc(-c4ccccc4OC)c3n2)cc1`, the pIC50 at Focal adhesion kinase 1 was 7.10; in the assay with U-87 MG, 6.15; with A549, 6.51; in the assay on MDA-MB-231, 5.67; in the assay with HK-2, 6.15.

As for `COc1ccccc1-c1csc2cnc(Nc3ccc(C(=O)NC[C@H]4CCCNC4)c(F)c3)nc12`, the pIC50 was 6.83 on Focal adhesion kinase 1, 5.35 in the assay on A549 and 5.06 in the assay on MDA-MB-231.

With `COc1ccccc1-c1csc2cnc(Nc3ccc(C(=O)NC4CCNCC4)cc3C(F)(F)F)nc12`, the pIC50 on Focal adhesion kinase 1 was 6.15; in the assay with U-87 MG it was 5.68; in the assay with A549, 5.39; with MDA-MB-231, 5.56.

For `COc1ccccc1-c1csc2cnc(Nc3ccc(C(=O)NC4CCNCC4)cc3)nc12`, the negative logarithm of the IC50 (pIC50) is 7.41 on Focal adhesion kinase 1; 6.19 with U-87 MG; 6.44 in the assay on A549; 6.96 in the assay on MDA-MB-231; 4.94 in the assay on HK-2.

For the compound `CCOP(=O)(Cc1ccc(Nc2ncc3scc(-c4ccccc4OC)c3n2)cc1)NC` (centres undefined), the pIC50 on Focal adhesion kinase 1 was 6.74; in the assay on U-87 MG, 5.89; in the assay with A549, 5.76; with MDA-MB-231, 5.92.

Regarding `COc1ccccc1-c1csc2cnc(Nc3ccc(C(=O)NC4CCN(C)CC4)c(F)c3)nc12`, the pIC50 at Focal adhesion kinase 1 was 7.32; with A549, 6.18; in the assay on MDA-MB-231, 6.46.

For the compound `COc1ccc(-c2csc3cnc(Nc4ccc(CP(=O)(OC)OC)cc4)nc23)cc1`, the pIC50 at Focal adhesion kinase 1 was 5.97.

As to `COc1ccccc1-c1csc2cnc(Nc3ccc(C(=O)NC[C@@H]4CCCNC4)c(F)c3)nc12`, the values for the pIC50 on Focal adhesion kinase 1, with A549 and with MDA-MB-231 were 6.95, 5.30 and 5.54, respectively.

Turning to `CNC(=O)c1ccccc1Nc1nc(Nc2ccc(N3CCOCC3)cc2OC)ncc1Cl`, the pIC50 was 5.78 in the assay with U-87 MG, 5.94 with A549 and 5.39 with MDA-MB-231.

With `COc1ccccc1-c1csc2cnc(Nc3ccc(NC(=O)[C@@H]4CCCNC4)cc3)nc12`, the negative-log IC50 (pIC50) at Focal adhesion kinase 1 is 6.70; in the assay on U-87 MG, 6.44; in the assay with A549, 6.39; in the assay with MDA-MB-231 it was 6.39.
